Data on 1 molecule can be found in publication PMC5164959 (Biochemical pharmacology, 2016).

For assay [1], the target named is 5-HT2B (Homo sapiens, UniProt P41595). Briefly: Radioligand competition binding assay.
Assay [2] deals with DGKθ. The settings on record: cited from earlier work.
For assay [3], the target named is 5-HT7 (Homo sapiens, UniProt P34969). Briefly: Radioligand competition binding assay. Put shortly: (§1)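 Run by the NIMH PDSP as radioligand competition binding assays. The primary screen used 10 μM test compound and reported mean percent inhibition of radioligand binding (n=4); above 50% counted as significant. At those receptors, IC50 values came from non-linear regression of competition binding isotherms and were converted to Ki with the Cheng-Prusoff equation.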
Chain of 5-HT7 (P34969 whole entry, species assumed): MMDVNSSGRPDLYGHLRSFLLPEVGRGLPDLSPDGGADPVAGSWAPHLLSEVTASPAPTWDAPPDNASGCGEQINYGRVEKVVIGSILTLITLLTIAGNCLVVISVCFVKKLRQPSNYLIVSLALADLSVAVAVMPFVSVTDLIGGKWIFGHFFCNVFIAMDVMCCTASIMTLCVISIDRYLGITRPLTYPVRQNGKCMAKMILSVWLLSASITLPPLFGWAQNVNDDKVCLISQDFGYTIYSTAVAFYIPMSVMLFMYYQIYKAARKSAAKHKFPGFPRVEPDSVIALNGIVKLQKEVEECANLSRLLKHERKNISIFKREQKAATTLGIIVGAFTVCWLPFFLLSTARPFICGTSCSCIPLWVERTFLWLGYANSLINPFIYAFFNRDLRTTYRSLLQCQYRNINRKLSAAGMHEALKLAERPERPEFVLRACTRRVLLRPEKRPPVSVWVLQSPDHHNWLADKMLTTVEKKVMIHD

In assay [4] the test system is PKC. Put plainly: PKC activation: phosphorylation of PKC substrates by western blot in U251 cells. The assay is classed as cell-based, human. The conditions noted are these: treatment for 30 min. The method in brief: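 Glioblastoma cells were treated 30 min with 4 or 40 μM test compound or 100 nM PMA, with or without 1 h pretreatment with 500 nM bisindolylmaleimide II. Cleared Triton lysates (50 μg) were run on 8.75% SDS-PAGE and probed with phospho-(Ser) PKC substrate antibody, detected by alkaline phosphatase chemiluminescence. Three independent experiments were quantified.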

Assay [5] concerns the target DGKα (Rattus norvegicus, UniProt P51556). Put plainly: Kinase assay with HEK 293T cell homogenate over-expressing DGKα. It counts as biochemical. The method in brief:
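Each reaction held 5 μg homogenate protein, 2 mM extruded PC:PS:DAG liposomes (10 mol% dioleoyl, dioctanoyl or stearoyl-arachidonoyl DAG), buffer B, 1 mM DTT, 1 mM CaCl2 and 1 mM [γ32P]-ATP, run 20 min at 30°C. Test compounds came from DMSO stocks. 32P-PA was counted, normalized to GFP lysate and to DMSO control; IC50 from log[inhibitor] versus normalized response.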

Assay [6] addresses T1, 5-HT1A (Homo sapiens, UniProt P08908).
T1 sequence (P08908 1-422): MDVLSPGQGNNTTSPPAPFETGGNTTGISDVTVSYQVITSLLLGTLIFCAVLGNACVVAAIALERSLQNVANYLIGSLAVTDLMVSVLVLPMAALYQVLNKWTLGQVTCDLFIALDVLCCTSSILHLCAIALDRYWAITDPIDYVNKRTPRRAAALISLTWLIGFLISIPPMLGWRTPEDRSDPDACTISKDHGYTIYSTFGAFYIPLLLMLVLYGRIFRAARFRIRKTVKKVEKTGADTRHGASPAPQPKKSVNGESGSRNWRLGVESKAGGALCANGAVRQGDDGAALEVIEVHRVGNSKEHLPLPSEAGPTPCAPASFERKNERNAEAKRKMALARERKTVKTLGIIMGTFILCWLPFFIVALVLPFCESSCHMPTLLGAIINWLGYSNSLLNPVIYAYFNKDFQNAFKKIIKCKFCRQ
Put plainly: Radioligand competition binding assay. On the technique in general: In a radioligand displacement assay an active substance lowers the binding of a labelled ligand.

Assay [7] addresses 5-HT1B (Homo sapiens, UniProt P28222). Put plainly: Radioligand competition binding assay. Put shortly:
as §1

The test system of assay [8] is 5-HTRs. Put plainly: Agonist functional assays at 5 serotonin receptors. It counts as cell-based. The conditions noted are these: 5 receptors where low Ki values were observed; data not shown.
Assay [9] deals with DGKδ (Homo sapiens, UniProt Q16760). Put plainly: Kinase assay with HEK 293T cell homogenate over-expressing DGKδ. The conditions noted are these: 20 μM inhibitor, dioleoyl DAG liposomes. It counts as biochemical. The method in brief:
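Reactions without CaCl2 contained 5 μg homogenate, 2 mM liposomes (10 mol% dioleoyl DAG, 40 mol% PS, 50 mol% PC), buffer B, 1 mM DTT and [γ32P]-ATP, 20 min at 30°C. Test compound was added from DMSO. Extracted 32P-lipid was counted, GFP-lysate normalized, and expressed as percent of DMSO control.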

Chain of DGKα (P51556 whole entry): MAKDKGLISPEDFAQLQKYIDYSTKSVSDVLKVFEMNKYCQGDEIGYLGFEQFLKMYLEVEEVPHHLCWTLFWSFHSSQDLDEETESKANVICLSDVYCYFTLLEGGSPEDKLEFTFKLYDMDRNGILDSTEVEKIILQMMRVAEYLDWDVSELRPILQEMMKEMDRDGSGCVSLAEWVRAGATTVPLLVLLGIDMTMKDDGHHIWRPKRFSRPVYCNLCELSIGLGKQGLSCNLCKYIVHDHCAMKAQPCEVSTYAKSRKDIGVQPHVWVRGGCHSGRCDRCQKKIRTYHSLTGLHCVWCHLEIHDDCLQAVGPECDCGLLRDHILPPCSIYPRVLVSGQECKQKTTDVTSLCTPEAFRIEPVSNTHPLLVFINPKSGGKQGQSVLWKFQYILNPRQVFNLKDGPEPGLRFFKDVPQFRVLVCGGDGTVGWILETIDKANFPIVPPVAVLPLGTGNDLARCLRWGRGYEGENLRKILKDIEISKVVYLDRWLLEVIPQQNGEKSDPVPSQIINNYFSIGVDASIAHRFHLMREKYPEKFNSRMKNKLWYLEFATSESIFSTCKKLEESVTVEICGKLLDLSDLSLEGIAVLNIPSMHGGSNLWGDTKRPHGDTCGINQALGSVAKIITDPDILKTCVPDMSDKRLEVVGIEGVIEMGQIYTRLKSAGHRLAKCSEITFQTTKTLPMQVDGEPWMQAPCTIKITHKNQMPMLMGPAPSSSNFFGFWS
Chain of 5-HT2B (P41595 whole entry, species assumed): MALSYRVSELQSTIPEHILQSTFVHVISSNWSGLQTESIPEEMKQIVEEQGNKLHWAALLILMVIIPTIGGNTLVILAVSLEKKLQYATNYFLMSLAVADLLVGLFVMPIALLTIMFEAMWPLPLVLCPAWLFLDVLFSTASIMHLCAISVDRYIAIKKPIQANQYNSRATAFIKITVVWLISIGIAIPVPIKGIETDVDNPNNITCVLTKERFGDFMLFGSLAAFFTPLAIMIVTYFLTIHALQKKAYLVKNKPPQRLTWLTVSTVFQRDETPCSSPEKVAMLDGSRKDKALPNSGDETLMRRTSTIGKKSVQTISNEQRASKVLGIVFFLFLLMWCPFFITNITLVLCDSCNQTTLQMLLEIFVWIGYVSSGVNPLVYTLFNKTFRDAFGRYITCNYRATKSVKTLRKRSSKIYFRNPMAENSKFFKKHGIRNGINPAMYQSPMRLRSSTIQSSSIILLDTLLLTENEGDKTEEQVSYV
Chain of 5-HT1B (P28222 whole entry, species assumed): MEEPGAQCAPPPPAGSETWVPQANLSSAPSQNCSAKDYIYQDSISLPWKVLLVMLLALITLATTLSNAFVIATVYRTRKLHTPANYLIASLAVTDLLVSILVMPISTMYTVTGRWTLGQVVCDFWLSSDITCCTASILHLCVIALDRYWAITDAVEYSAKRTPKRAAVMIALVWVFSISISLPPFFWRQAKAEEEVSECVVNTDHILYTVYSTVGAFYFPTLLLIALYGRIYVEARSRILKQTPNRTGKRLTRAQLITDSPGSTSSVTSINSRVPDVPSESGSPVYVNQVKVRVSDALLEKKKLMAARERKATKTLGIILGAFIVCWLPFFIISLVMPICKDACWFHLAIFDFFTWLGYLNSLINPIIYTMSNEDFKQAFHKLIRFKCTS
Chain of DGKδ (Q16760 1-1170 isoform Q16760-2): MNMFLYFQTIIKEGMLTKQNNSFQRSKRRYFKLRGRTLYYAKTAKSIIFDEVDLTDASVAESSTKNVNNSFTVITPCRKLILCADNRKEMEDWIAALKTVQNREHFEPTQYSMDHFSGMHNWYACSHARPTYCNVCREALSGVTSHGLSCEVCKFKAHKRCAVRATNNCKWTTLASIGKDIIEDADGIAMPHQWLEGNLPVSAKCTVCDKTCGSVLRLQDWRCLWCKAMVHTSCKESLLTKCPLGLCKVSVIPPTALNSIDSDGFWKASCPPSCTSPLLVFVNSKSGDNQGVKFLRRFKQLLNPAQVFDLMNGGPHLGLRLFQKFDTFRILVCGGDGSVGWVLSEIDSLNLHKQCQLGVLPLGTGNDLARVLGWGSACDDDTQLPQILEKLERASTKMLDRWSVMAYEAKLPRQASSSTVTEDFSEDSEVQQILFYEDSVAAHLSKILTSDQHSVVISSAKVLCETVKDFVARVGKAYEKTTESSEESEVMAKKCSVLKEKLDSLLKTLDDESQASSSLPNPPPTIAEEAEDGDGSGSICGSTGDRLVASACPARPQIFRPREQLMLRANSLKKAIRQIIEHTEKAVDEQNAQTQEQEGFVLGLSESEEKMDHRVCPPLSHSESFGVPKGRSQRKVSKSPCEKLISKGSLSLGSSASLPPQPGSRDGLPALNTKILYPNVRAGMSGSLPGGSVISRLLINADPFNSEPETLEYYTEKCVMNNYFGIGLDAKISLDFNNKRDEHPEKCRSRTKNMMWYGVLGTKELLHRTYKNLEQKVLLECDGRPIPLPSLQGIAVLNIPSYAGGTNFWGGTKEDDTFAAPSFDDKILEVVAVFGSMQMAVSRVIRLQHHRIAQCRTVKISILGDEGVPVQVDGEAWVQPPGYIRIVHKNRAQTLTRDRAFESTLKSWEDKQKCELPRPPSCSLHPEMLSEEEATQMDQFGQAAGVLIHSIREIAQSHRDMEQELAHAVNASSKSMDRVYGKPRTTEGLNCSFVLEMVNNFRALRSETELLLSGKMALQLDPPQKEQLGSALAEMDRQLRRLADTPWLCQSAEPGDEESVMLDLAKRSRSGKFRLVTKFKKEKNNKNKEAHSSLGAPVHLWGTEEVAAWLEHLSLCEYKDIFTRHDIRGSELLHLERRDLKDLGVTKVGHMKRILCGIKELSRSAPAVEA

For `Cc1nc2sccn2c(=O)c1CCN1CCC(=C(c2ccccc2)c2ccc(F)cc2)CC1` [R59022], the “Percent Inhibition of Binding 5-HT2B” value in [1] (10 μM test compound, n=4) is on record as 100.5%. Further, the inhibition constant (Ki) in assay [1] (read-out: Ki 5-HT2B, Cheng-Prusoff from best-fit IC50) came out at 2.7 nM; in assay [3] (read-out: Ki 5-HT7, Cheng-Prusoff from best-fit IC50) it was 14.2 nM; in [6] (read-out: Ki 5-HT1A, Cheng-Prusoff from best-fit IC50), 410 nM; in assay [7] (read-out: Ki 5-HT1B, Cheng-Prusoff from best-fit IC50) it was 656 nM. Further, in assay [2], the “Inhibition of DGKθ” value is “reported to inhibit”. Moreover, the “Percent Inhibition of Binding 5-HT7” value in assay [3] (10 μM test compound, n=4) is recorded as 98.5%. Also, the “Activation of PKC” value in assay [4] is “not in U251 cells”. For the same molecule, the “Activity of DGKα, percent of control” value in [5] (20 μM inhibitor, liposomes with dioleoyl DAG, cell homogenate) is recorded as “decreased by about half”. In addition, the “Potency against DGKα with other DAG species” value in assay [5] (20 μM, liposomes containing dioctanoyl or stearoyl arachidonoyl DAG) is listed as “similarly potent”. Further, in assay [5] (read-out: IC50 for DGKα, cell homogenate, 1 mM ATP, 10 mol% DAG), the IC50 is ~25 µM. Further, the “Percent Inhibition of Binding 5-HT1A” value in [6] (10 μM test compound, n=4) is recorded as 82.4%. Further, the “Percent Inhibition of Binding 5-HT1B” value in assay [7] (10 μM test compound, n=4) stood at 83.5%. In addition, the “Agonist activity at 5-HTRs” value in assay [8] is listed as “very low to no activity”. Besides, the “Activity of DGKδ, percent of control” value in assay [9] was “not detectably inhibited”.

The term Ki denotes the dissociation constant of the complex between target and ligand, obtained from inhibition or displacement. The term IC50 denotes the midpoint of a concentration-inhibition curve.
